# Experimental data collected from several papers.
# Protocols differ between the studies behind these lines.
# Target: NAD-dependent protein deacetylase sirtuin-1 (SIRT1, Homo sapiens, UniProt Q96EB6)
# Effect on: enzyme activity
# Action: inhibitor
# Residues used in one study (Q96EB6 193-741): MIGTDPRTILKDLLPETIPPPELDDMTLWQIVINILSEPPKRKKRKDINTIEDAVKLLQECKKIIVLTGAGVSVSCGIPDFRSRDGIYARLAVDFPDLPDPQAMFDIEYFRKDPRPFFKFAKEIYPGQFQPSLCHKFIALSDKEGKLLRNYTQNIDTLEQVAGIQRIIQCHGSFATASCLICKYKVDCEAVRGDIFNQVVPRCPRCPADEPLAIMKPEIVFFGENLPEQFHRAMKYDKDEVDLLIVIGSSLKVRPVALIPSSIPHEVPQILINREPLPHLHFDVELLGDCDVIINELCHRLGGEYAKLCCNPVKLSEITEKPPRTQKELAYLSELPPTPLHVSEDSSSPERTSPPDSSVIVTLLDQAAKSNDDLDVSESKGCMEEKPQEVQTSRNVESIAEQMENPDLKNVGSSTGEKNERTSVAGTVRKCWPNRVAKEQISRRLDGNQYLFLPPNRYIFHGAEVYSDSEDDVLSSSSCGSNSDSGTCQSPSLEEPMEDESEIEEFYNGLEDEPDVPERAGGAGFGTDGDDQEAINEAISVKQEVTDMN
Compound,assay,conditions,inhibition [%]
Cc1ccc(C(=O)Nc2ccc(S(=O)(=O)O)c3cc(S(=O)(=O)O)cc(S(=O)(=O)O)c23)cc1NC(=O)c1cccc(NC(=O)Nc2cccc(C(=O)Nc3cc(C(=O)Nc4ccc(S(=O)(=O)O)c5cc(S(=O)(=O)O)cc(S(=O)(=O)O)c45)ccc3C)c2)c1,,10 µM,74
CCCCC[C@@H]1CC(=O)c2cc(Cl)cc(Br)c2O1,fluorescence,200 µM,5.3
CCCCCCCCCCCCNC(=S)NCCCC[C@H](NC(=O)OCc1ccccc1)C(=O)N[C@@H](Cc1c[nH]c2ccccc12)C(=O)N[C@@H](CCCNC(=N)N)C(N)=O,,1 µM,52
CCCCCC1C=Cc2cc(Cl)cc(Br)c2O1 (stereo not shown),fluorescence,200 µM,7.1
O=C(NC1CCC1)[C@H](Cc1c[nH]c2ccccc12)NC(=O)[C@H](CCCCNC(=S)NCc1n[nH]c(=S)o1)NS(=O)(=O)c1cccc(F)c1,,30 µM,37
Ic1cccc2cnccc12,,10 µM,2
O=C(NC1CCC1)[C@H](Cc1c[nH]c2ccccc12)NC(=O)[C@H](CCCCNC(=S)NCCc1nnn[nH]1)NS(=O)(=O)c1cccc(F)c1,,10 µM,17
CC(=S)NCCCC[C@H](NC(=O)OCc1ccccc1)C(=O)N[C@@H](Cc1c[nH]c2ccccc12)C(=O)N[C@@H](CCC(=O)O)C(N)=O,,1 µM,83
CCCCCC1CC(=O)c2ccc(F)cc2O1 (stereo not shown),fluorescence,200 µM,3.8
NC(=O)CCNC(=S)NCCCC[C@H](NS(=O)(=O)c1cccc(F)c1)C(=O)N[C@@H](Cc1c[nH]c2ccccc12)C(=O)NC1CCC1,,10 µM,3
